FAK inh: inhibitors of human focal adhesion kinase; inhibition, %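 (tested at 7 µM)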; actives 0.84% (n = 97,000); Q05397; biochemical FAK kinase activity assay; in the data active means inhibition above about 19%
Target sequence (Q05397 whole entry, looked up): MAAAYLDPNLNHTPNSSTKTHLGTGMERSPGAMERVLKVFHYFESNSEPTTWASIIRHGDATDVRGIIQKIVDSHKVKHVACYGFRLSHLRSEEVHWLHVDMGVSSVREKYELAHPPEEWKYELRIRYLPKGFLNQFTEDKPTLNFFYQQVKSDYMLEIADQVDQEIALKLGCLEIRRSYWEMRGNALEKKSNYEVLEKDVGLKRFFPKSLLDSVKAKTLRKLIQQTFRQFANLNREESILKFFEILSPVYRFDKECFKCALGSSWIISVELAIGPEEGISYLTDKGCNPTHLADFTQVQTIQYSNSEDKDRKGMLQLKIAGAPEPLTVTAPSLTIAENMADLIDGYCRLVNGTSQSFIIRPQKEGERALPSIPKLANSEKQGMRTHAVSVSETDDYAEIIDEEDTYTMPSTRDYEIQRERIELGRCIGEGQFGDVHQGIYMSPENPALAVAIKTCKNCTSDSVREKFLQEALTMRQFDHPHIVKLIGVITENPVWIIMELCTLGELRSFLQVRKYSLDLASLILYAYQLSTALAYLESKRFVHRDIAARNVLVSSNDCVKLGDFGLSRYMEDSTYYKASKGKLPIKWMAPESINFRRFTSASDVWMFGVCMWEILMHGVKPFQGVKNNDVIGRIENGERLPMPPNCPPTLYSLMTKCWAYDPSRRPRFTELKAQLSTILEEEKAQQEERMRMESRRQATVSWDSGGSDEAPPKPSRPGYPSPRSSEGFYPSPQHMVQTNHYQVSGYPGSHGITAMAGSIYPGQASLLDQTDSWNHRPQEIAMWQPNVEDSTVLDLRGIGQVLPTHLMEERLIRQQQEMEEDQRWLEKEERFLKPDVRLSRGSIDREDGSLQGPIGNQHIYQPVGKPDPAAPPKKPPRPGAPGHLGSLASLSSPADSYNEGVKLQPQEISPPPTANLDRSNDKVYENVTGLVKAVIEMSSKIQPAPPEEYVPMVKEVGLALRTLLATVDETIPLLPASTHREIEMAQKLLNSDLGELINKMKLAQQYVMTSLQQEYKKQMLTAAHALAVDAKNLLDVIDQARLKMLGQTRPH
IL1B cytotox: HUVEC cytotoxicity counter-screen, IL-1B stimulated. AID 845. actives 0.41% (n = 94,000). cell count reduction, % at 2 µM. HUVEC cell count loss, Hoechst imaging;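 active means cell count reduction more than 3 SD above the screen-wide mean, cut at about 70% in these data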
IL1B NFkB inh: blocks IL-1B driven NFkB nuclear translocation in HUVEC cells. HUVEC IL-1B NFkB p65 nuclear translocation imaging. inhibition, % at 2 µM. actives 0.43% (n = 94,000);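 active means inhibition above about 30% together with a positive call from visual inspection of the well image, limit read from the data; inconclusive means inhibition above a set limit but visual check negative; inactive means inhibition not above a set limit, visual check negative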;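 further: nuclear over cytoplasmic p65 intensity ratio measured by imaging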
Measles CPE: protection of cells from measles virus; Measles virus-infected cells, CPE protection, absorbance; protection (pct of control), % at 4 µM; actives 1.5% (n = 140,000); in the data active means protection mostly above about 24%, no sharp cut-off; inactive means mostly below about 26%
IL1B NFkB pot: enhances IL-1B driven NFkB nuclear translocation. HUVEC IL-1B NFkB p65 nuclear translocation imaging. activation, % at 2 µM. actives 0.3% (n = 94,000). AID 819;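 active means activation above 40%, about the mean plus 3 SD, also judged a hit on visual image review; inconclusive means activation above 40% but not a hit on visual review; inactive means activation not above 40% and no visual hit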;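 further: percent activation is computed from the nuclear over cytoplasmic p65 intensity ratio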
HIV Rev-RRE inh: disrupts HIV-1 Rev binding to RRE RNA. Rev peptide-RRE RNA binding, FRET. inhibition, % at 8 µM. actives 0.79% (n = 97,000);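 active means inhibition above the screen-wide mean plus 3 SD, cut at about 35% in these data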
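Test system – labelled RRE RNA duplex and labelled Rev peptide · Signal – fluorescein-to-Cy5 FRET, 480 nm excitation · Evaluation – % inhibition of FRET ratio versus controls · Benchmarks – DMSO low control, neomycin B high control · Incubation – 5 min RNA-compound premix plus 15 min binding step, 25 °C · Medium – HEPES pH 7.5 salt buffer with EDTA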
A number is an active result; . = inactive; ? = inconclusive; / = not tested or not shown; [ ] = another dose, or the depositor's remark. Only some compounds are listed: those with a hit (about 3.3% of all), similar ones and a draw of the others.

SMILES	FAK inh	IL1B cytotox	IL1B NFkB inh	Measles CPE	IL1B NFkB pot	HIV Rev-RRE inh
O=C1NC(=O)C(CCc2ccncc2)(Cc2ccc([N+](=O)[O-])cc2)C(=O)N1	/	/	/	.	/	/
Cc1ccc2c(c1)CC1(CN2C)C(=O)NC(=O)N(CCC2=CCCCC2)C1=O (centres undefined)	.	.	.	.	66.1	.
COc1ccc(-c2cc(C(F)(F)F)n3nc(C(=O)N4CCC5(CC4)OCCO5)cc3n2)cc1OC	.	88.6	.	.	.	.
CCOC(=O)c1ccc(NC(=O)c2c(O)[nH]c(=O)[nH]c2=O)cc1	.	.	.	.	.	140.3[fluorescence artefact?]
NC(=O)CN1CC(c2ccccc2)CC1=O (centres undefined)	.	.	.	39.0	.	.
O=C1NC(=S)N(c2ccc(Cl)cc2)C(=O)/C1=C/N1CCN(C(=O)c2ccco2)CC1	.	/	/	.	/	41.0
O=C(c1ccc(N2CC3CC(C2)c2cccc(=O)n2C3)c([N+](=O)[O-])c1)N1CCCCC1 (centres undefined)	/	/	/	.	/	/
CSc1ncc(/C=C2/C(=O)NC(=O)N(C)C2=O)cn1	.	.	.	.	.	.
C1=C(CCNCc2ccccc2)CCCC1	.	.	.	35.1	.	.
O=P(Nc1ccccc1)(Nc1ccccc1)Oc1cccc(Cl)c1	.	.	.	.	.	.
O=C(c1ccccc1)C(CN1CCCC1)c1ccccc1 (centres undefined)	/	/	/	22.1	/	/
CN1C(=O)/C(=C/c2ccc(N3CCCCCC3)o2)C(=O)NC1=S	.	.	.	.	.	126.2[fluorescence artefact?]
NC(=O)c1ccc(N=Nc2c(O)[nH]c(=O)[nH]c2=O)cc1	/	/	/	.	/	/
C[C@H]1CCC[C@@H](O)CCC/C=C/c2cc(O)cc(O)c2C(=O)O1	.	.	.	117.1	.	.
O=C(c1cc2ccccn2n1)N1CCC2(CC1)OCCO2	.	.	.	.	?	.
CCC(C)n1c(O)c(C=Nc2cccc(C(F)(F)F)c2)c(=O)[nH]c1=S (centres undefined)	/	/	/	.	/	/
CCOC(=O)C1CCN(/C=C2/C(=O)NC(=O)N(Cc3ccco3)C2=O)CC1	/	/	/	.	/	/
C/C(=C\c1ccc(N(C)C)cc1)[N+](=O)[O-]	.	.	.	.	.	73.4
O=C1NC(=O)C(=Cc2cn(CCOc3ccc4c(c3)OCO4)c3ccccc23)C(=O)N1	.	.	.	.	.	44.2
O=C1NC(=O)C(CCc2ccccn2)(Cc2ccc3c(c2)OCO3)C(=O)N1CCc1ccccc1 (centres undefined)	.	.	.	.	.	.
c1ccc(-c2[nH]c[n+](CC3CO3)c2-c2ccccc2)cc1 (centres undefined)	/	/	/	.	/	/
CC(C)C12CN3CC(C(C)C)(CN(C1)C3c1cccnc1)C2=O (centres undefined)	.	.	.	.	.	.
CCN(CC)CCCN=C(C)c1c(O)n(-c2ccc(C)cc2)c(=O)[nH]c1=O	.	.	.	.	.	.
Cc1ccc2nc3c(cc2c1)CC1(C(=O)N(C)C(=O)N(C)C1=O)C1CCCCN31 (centres undefined)	.	.	.	34.1	.	.
CCCCC1C(=O)NC(=S)NC1=O	/	/	/	.	/	/
SMILES	FAK inh	IL1B cytotox	IL1B NFkB inh	Measles CPE	IL1B NFkB pot	HIV Rev-RRE inh
CCC(CC)NC1CCCCC1OC (centres undefined)	/	/	/	26.4	/	/
Cc1sc2c(c1C)C(c1cccs1)=NCC(=O)N2CC(=O)NCc1cccs1	.	.	.	.	.	.
CC(=O)N1CN2CN(C1)CN(C(C)=O)C2	/	/	/	.	/	/
C[C@H]1CCC[C@H](O)CCCCCc2cc(O)cc(O)c2C(=O)O1	.	.	.	.	.	.
CCOC(=O)C1SC2(C(F)F)CC1(O)c1c(c(OC)c3occc3c1OC)O2 (centres undefined)	.	.	.	.	.	.
CC(C)(C)N1Cc2ccccc2C1=N	.	.	.	.	.	.
Cc1ccc2nc3c(cc2c1)CC1(C(=O)N(C)C(=O)N(C)C1=O)C1COCCN31 (centres undefined)	.	.	.	.	.	.
CS(=O)(=O)NCc1nnc2n1-c1ccc(Cl)cc1C(c1ccccc1)=NC2	/	/	/	27.8	/	/
CN1CCC(n2nccc2N)CC1	.	.	36.4	.	.	.
N#Cc1c(/N=C/c2c(O)n(Cc3ccco3)c(=O)[nH]c2=O)sc2c1CCCC2	.	.	.	.	.	39.7
COc1cc(/C=C2\C(=O)NC(=O)N(c3ccccc3)C2=O)cc(OC)c1O	.	.	.	.	.	58.8
O=P(O)(O)C12CC3CC(CC(C3)C1)C2	.	.	.	.	.	.
CC(C)(C)n1c(O)c(C=Nc2ccc3c(c2)CCC3)c(=O)[nH]c1=O	.	.	.	.	.	.
CCOC(=O)C(O)(c1ccc(N(CC)C(=O)COc2ccccc2)cc1)C(F)(F)F (centres undefined)	/	/	/	.	/	/
C=CCN1C(=O)/C(=C\c2ccc(N3CCOCC3)o2)C(=O)NC1=S	/	/	/	.	/	/
O=c1[nH]c(=O)n(Cc2ccco2)c(O)c1/C=N/N1CCCCCC1	/	/	/	.	/	/
CCN(CC)c1ccc(N=Cc2c(O)n(-c3cc(OC)ccc3OC)c(=O)[nH]c2=O)cc1	.	.	.	.	.	63.6
Cc1sc2c(c1C)C(c1ccc(C(C)(C)C)cc1)=NCC(=O)N2CC(=O)Nc1nccs1	.	.	.	54.0	.	.
CN(C)c1ccc(/C=C/[N+](=O)[O-])cc1	/	/	/	.	/	/
CCCCn1c(O)c(C=NC2CCCCC2N)c(=O)[nH]c1=O (centres undefined)	.	83.7	99.0	.	.	.
CN(C)CCN=Cc1c(O)n(CCC2=CCCCC2)c(=O)[nH]c1=O	.	.	.	33.0	.	.
Cc1nc2c(=O)n(C)c(=O)nc-2n(C)n1	68.3	.	.	.	.	.
CC1(C)CC(=O)C(C2(O)C(=O)NC(=O)NC2=O)=C(O)C1	/	/	/	.	/	/
O=C(Cn1cc(C(=O)c2ccccc2)c2ccccc21)NCc1ccco1	.	87.9	93.1	.	.	.
CN1CC=C2C(C#N)=C(N)C(C#N)(C#N)C(c3ccncc3)C2C1 (centres undefined)	.	.	.	44.8	.	.
SMILES	FAK inh	IL1B cytotox	IL1B NFkB inh	Measles CPE	IL1B NFkB pot	HIV Rev-RRE inh
Cc1ccc2c(c1)C1CN(C)CCC1N2C(=O)Nc1cccc(C(F)(F)F)c1 (centres undefined)	.	.	30.4	.	.	.
Cc1ccc(CS(=O)(=O)Cc2ccc(C(=O)N3CCC4(CC3)OCCO4)o2)cc1	.	.	.	.	.	.
CN1C(=O)/C(=C\c2ccc(N3CCCCC3)o2)C(=O)NC1=S	.	.	.	.	.	128.0[fluorescence artefact?]
COc1ccc(Nc2ncc(C(=O)N3CCC4(CC3)OCCO4)c3ccccc23)cc1	/	/	/	.	/	/
Nc1ccnn1C1CCNCC1	.	.	.	.	.	.
Cc1ccc(CS(=O)(=O)CCC(=O)N2CCC3(CC2)OCCO3)cc1	.	91.8	.	.	.	.
O=c1[nH]c(=O)n(CCC2=CCCCC2)c(O)c1C=NCCCn1ccnc1	.	.	.	.	.	.
COc1nc(NC(C)C)nc(NC(C)C)n1	.	.	.	.	.	.
CCCCN1C(=O)NC(=O)/C(=C/c2cnc(SC)nc2)C1=O	.	.	.	51.0	.	.
